Experimental data reported in ChEMBL document CHEMBL1123641, “Antiulcer agents. 2. Gastric antisecretory, cytoprotective, and metabolic properties of substituted imidazo[1,2-a]pyridines and analogues” (J Med Chem, 1987).

Experiments:
Type in all cases: functional
Rattus norvegicus [1] = organism: Rattus norvegicus; assay: Cytoprotective activity in rats against the ethyl alcohol stimulated ulcers measured as effective dose
Summary of the method: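 Rats were dosed orally at 1–30 mg/kg, 30 min before an oral challenge of absolute ethanol. Ethanol-induced gastric lesions were scored 1 h later, and an effective dose was estimated.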

Canis familiaris [2] = assay: Antisecretory activity in histamine stimulated dogs at 8 mg/kg dose administered orally; conditions: Canis lupus familiaris, route oral
Summary of the method: (§1)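 Heidenhain pouch mongrel dogs, histamine-stimulated acid secretion. Compound given orally at 2–8 mg/kg. Reduction in acid output is relative to the same animal's own nondrug control, since histamine response depends on pouch size. Usually a single dog per compound. Oral ED50 is the dose reducing acid output to 50% of control.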

Rattus norvegicus [3] = assay: Antisecretory activity in pylorus ligated rats at a 40 mg/kg dose administered intraperitoneally; conditions: ip, route intraperitoneal
Summary of the method: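 Pylorus-ligated rats, six per compound and eight controls. Compound given intraperitoneally at 40 mg/kg at the time of ligation. Reduction in acid output measured over 4 h.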

Canis familiaris [4] = assay: Antisecretory activity in histamine stimulated dogs at 2 mg/kg dose administered intravenously; conditions: Canis lupus familiaris, route intravenous
Summary of the method: (§2)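 Adult mongrel dogs with surgically prepared Heidenhain pouches, acid secretion stimulated with histamine. Compound given intravenously (0.1-5 mg/kg range). Acid output reduction is expressed relative to the nondrug-treated control value in the same animal, each dog serving as its own control. Unless noted otherwise, one dog per compound. ED50 is the iv dose reducing acid output to 50% of control.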

Canis familiaris [5] = assay: Antisecretory activity in histamine stimulated dogs following 5 mg/kg i.v. administration.; conditions: Canis lupus familiaris, route intravenous; summary of the method: as §2
Canis familiaris [6] = assay: Antisecretory activity in histamine stimulated dogs at 4 mg/kg dose administered orally; conditions: Canis lupus familiaris, route oral; summary of the method: as §1
Canis familiaris [7] = assay: Antisecretory activity in histamine stimulated dogs at 1 mg/kg dose administered intravenously; conditions: Canis lupus familiaris, route intravenous; summary of the method: as §2
Canis familiaris [8] = assay: Antisecretory activity in histamine stimulated dogs at 2 mg/kg dose administered orally; conditions: Canis lupus familiaris, route oral; summary of the method: as §1
Canis familiaris [9] = assay: Antisecretory activity in histamine stimulated dogs at 0.1 mg/kg dose administered intravenously; conditions: Canis lupus familiaris, route intravenous; summary of the method: as §2
Canis familiaris [10] = assay: Antisecretory activity in histamine stimulated dogs at 5 mg/kg dose administered intravenously; conditions: Canis lupus familiaris; route intravenous; summary of the method: as §2
Canis familiaris [11] = assay: percentage inhibition of acid secretion in histamine stimulated dogs at a dose of 0.4 mg/kg; conditions: Canis lupus familiaris
Canis familiaris [12] = assay: percentage inhibition of acid secretion in histamine stimulated dogs at a dose of 0.2 mg/kg; conditions: Canis lupus familiaris
Canis familiaris [13] = assay: Antisecretory activity in histamine stimulated dogs at 5 mg/kg dose administered orally; conditions: Canis lupus familiaris; route oral; summary of the method: as §1

Row | Structure (SMILES) | ED50 (Rattus norvegicus [1]) | inhibition in vivo at 8 mg/kg (Canis familiaris [2]) | inhibition in vivo at 40 mg/kg (Rattus norvegicus [3]) | inhibition in vivo at 2 mg/kg (Canis familiaris [4]) | inhibition in vivo at 5 mg/kg (Canis familiaris [5]) | also measured
1 | CCCCc1nc2c(OCc3ccccc3)cccn2c1N | 7.5 mg/kg | 0% | 26% | 45% |  | 
2 | Cc1nc2c(OCc3ccccn3)cccn2c1N | 2.3 mg/kg | 15% | 16% |  |  | 
3 | Cc1nc2c(OCc3ccc(C(F)(F)F)cc3)cccn2c1N | 6.5 mg/kg | 8% | 78% | 0% |  | 
4 | CSc1c(C)nc2c(CCc3ccccc3)cccn12 | 8.5 mg/kg |  | 28% |  | 0% | 
5 | Cc1nc2c(OCc3ccccc3)cccn2c1N(C)C | 2.8 mg/kg | 72% | 76% | 85% |  | 
6 | CCCNc1c(C)nc2c(OCc3ccccc3)cccn12 | 5.3 mg/kg | 68% | 99% | 12% |  | 
7 | CC(C)(C)c1nc2c(OCc3ccccc3)cccn2c1N | 15 mg/kg | 0% | 0% |  | 2% | 
8 | Cc1nc2c(CCc3ccccc3)nccn2c1N |  |  |  |  | 18% | 
9 | Cc1nc2c(Oc3ccccc3)cccn2c1N | 5 mg/kg | 19% | 34% | 40% |  | 
10 | Cc1cc(OCc2ccccc2)c2nc(C)c(C)n2c1 | 8.2 mg/kg | 71% | 86% | 45% |  | inhibition in vivo at 4 mg/kg (Canis familiaris [6]): 0%
11 | Cc1nc2c(OCc3ccc(Cl)cc3)cccn2c1N | 2.2 mg/kg | 92% | 66% |  |  | inhibition in vivo at 4 mg/kg (Canis familiaris [6]): 81%; inhibition in vivo at 1 mg/kg (Canis familiaris [7]): 74%; inhibition in vivo at 2 mg/kg (Canis familiaris [8]): 32%
12 | Cc1nc2ccc(CCc3ccccc3)cn2c1N | 5.7 mg/kg | 0% | 52% | 6% |  | 
13 | Cc1nc2c(NCc3ccccc3)cccn2c1N | 9.6 mg/kg | 89% | 84% | 98% |  | 
14 | Cc1nc2c(SCc3ccccc3)cccn2c1N | 5.7 mg/kg | 11% | 0% | 0% |  | 
15 | Cc1nc2c(OCc3ccccc3)cccn2c1/N=C/N(C)C | 9.8 mg/kg | 0% | 64% | 12% |  | 
16 | Nc1cnc2c(OCc3ccccc3)cccn12 | 9.1 mg/kg | 43% | 32% | 81% |  | inhibition in vivo at 1 mg/kg (Canis familiaris [7]): 49%
17 | Cc1nc2c(OCc3ccccc3F)cccn2c1N | 6.6 mg/kg | 93% | 93% | 93% |  | inhibition in vivo at 4 mg/kg (Canis familiaris [6]): 46%; inhibition in vivo at 2 mg/kg (Canis familiaris [8]): 20%
18 | CC(=O)Nc1c(C)nc2c(OCc3ccccc3)cccn12 | 4.6 mg/kg | 44% | 93% | 24% |  | 
19 | CCc1nc2c(OCc3ccccc3)cccn2c1N | 5.2 mg/kg | 59% | 83% |  |  | inhibition in vivo at 1 mg/kg (Canis familiaris [7]): 72%
20 | Cc1nc2c(COc3ccccc3)cccn2c1N | 6.6 mg/kg | 39% | 27% |  | 34% | 
21 | CC(C)c1nc2c(OCc3ccccc3)cccn2c1N | 2.7 mg/kg | 0% | 0% | 24% |  | 
22 | Cc1nc2cc(CCc3ccccc3)ccn2c1N | 5.2 mg/kg | 0% | 50% | 17% |  | 
23 | Cc1nc2n(c1CC#N)CCCC2OCc1ccccc1 (configuration not stated) |  |  | 44% |  | 0% | 
24 | Cc1nc2c(OCc3ccccc3)cccn2c1NCc1ccccc1 | 2.5 mg/kg |  | 48% |  | 0% | 
25 | COC(=O)Nc1c(C)nc2c(OCc3ccccc3)cccn12 |  |  | 0% |  |  | 
26 | CC(=O)Nc1c(C)nc2c(CCc3ccccc3)cccn12 | 12 mg/kg | 16% | 40% |  | 3% | 

Row | Structure (SMILES) | ED50 (Rattus norvegicus [1]) | inhibition in vivo at 8 mg/kg (Canis familiaris [2]) | inhibition in vivo at 40 mg/kg (Rattus norvegicus [3]) | inhibition in vivo at 2 mg/kg (Canis familiaris [4]) | inhibition in vivo at 5 mg/kg (Canis familiaris [5]) | also measured
27 | Cc1nc2c(OCc3ccsc3)cccn2c1N | 8.4 mg/kg | 88% | 52% | 82% |  | inhibition in vivo at 4 mg/kg (Canis familiaris [6]): 86%; inhibition in vivo at 2 mg/kg (Canis familiaris [8]): 29%
28 | CCCN(CCC)c1c(C)nc2c(OCc3ccccc3)cccn12 | 8.4 mg/kg |  | 60% |  | 0% | 
29 | Cc1cc(OCc2ccccc2)c2nc(C)c(N)n2c1 | 2.3 mg/kg | 50% | 65% | 46% |  | 
30 | Cc1nc2c(CCc3ccccc3)cccn2c1O | 9.6 mg/kg |  | 32% | 0% |  | 
31 | Cc1nc2c(CCc3ccccc3)cccn2c1N | 9 mg/kg | 52% | 47% | 71% |  | inhibition in vivo at 4 mg/kg (Canis familiaris [6]): 41%; inhibition in vivo at 1 mg/kg (Canis familiaris [7]): 46%; inhibition in vivo at 2 mg/kg (Canis familiaris [8]): 19%
32 | Cc1nc2c(OCc3ccccc3)cccn2c1CCN |  | 9% | 63% | 6% |  | 
33 | Cc1nc2c(OCc3ccccc3)cccn2c1NC(C)C | 16 mg/kg |  | 18% |  | 0% | 
34 | Cc1nc2c(OCc3cccs3)cccn2c1N | 5 mg/kg | 86% | 70% | 77% |  | inhibition in vivo at 0.1 mg/kg (Canis familiaris [9]): 12%; inhibition in vivo at 4 mg/kg (Canis familiaris [6]): 80%; inhibition in vivo at 2 mg/kg (Canis familiaris [8]): 30%
35 | Cc1nc2c(OCc3ccccc3)cccn2c1NC(=O)OCc1ccccc1 |  |  | 8% | 82% |  | inhibition in vivo at 4 mg/kg (Canis familiaris [6]): 17%
36 | Cc1nc2c(OCCc3ccccc3)cccn2c1N | 5.2 mg/kg | 39% | 56% | 39% |  | 
37 | CNC(=O)Nc1c(C)nc2c(OCc3ccccc3)cccn12 | 3.5 mg/kg |  | 22% |  | 27% | 
38 | Cc1nc2c(OCc3ccccc3)nccn2c1N | 5 mg/kg | 70% | 79% | 65% |  | ED50 (Canis familiaris [10]): 0.8 mg/kg; inhibition in vivo at 4 mg/kg (Canis familiaris [6]): 69%; inhibition in vivo at 0.4 mg/kg (Canis familiaris [11]): 41%; inhibition in vivo at 1 mg/kg (Canis familiaris [7]): 56%; inhibition in vivo at 0.2 mg/kg (Canis familiaris [12]): 15%; ED50 (Canis familiaris [13]): 1.4 mg/kg; inhibition in vivo at 2 mg/kg (Canis familiaris [8]): 63%
39 | CCNc1c(C)nc2c(OCc3ccccc3)cccn12 | 3.5 mg/kg | 68% | 95% | 32% | 70% | 
40 | CCCc1nc2c(OCc3ccccc3)cccn2c1N |  | 0% | 31% | 45% |  | 
41 | CCNc1c(C)nc2c(CCc3ccccc3)cccn12 | 5.2 mg/kg | 65% | 78% |  | 11% | 
42 | CCNc1c(C)nc2c(OCc3ccccc3)nccn12 | 6 mg/kg |  | 48% |  | 0% | 
43 | Cc1ccn2c(C)c(C)nc2c1OCc1ccccc1 | 16 mg/kg | 35% | 92% | 70% |  | 
44 | Cc1ccn2c(N)c(C)nc2c1OCc1ccccc1 | 13.5 mg/kg | 64% | 60% |  |  | inhibition in vivo at 4 mg/kg (Canis familiaris [6]): 36%
45 | Cc1nc2c(OCc3ccccc3)ccc(C)n2c1CC#N.Cl | 8 mg/kg |  |  |  | 0% | inhibition in vivo at 4 mg/kg (Canis familiaris [6]): 11%
46 | Cc1nc2c(OCc3ccccc3)ccc(C)n2c1C | 8 mg/kg |  | 26% | 13% |  | 
47 | Cc1nc2c(OCc3ccccc3)cccn2c1CN |  | 9% | 46% |  | 49% | 
48 | Cc1nc2c(OCc3ccccc3)cccn2c1NC=O | 10 mg/kg |  | 49% | 3% |  | 
49 | CNc1c(C)nc2c(OCc3ccccc3)cccn12 | 9.8 mg/kg |  | 55% |  |  | 
50 | COc1c(C)nc2c(OCc3ccccc3)cccn12 | 3.6 mg/kg |  | 49% |  | 37% | 
51 | Cc1nc2c(OCc3ccc(F)cc3)cccn2c1N | 4.8 mg/kg | 93% | 95% | 95% |  | inhibition in vivo at 4 mg/kg (Canis familiaris [6]): 60%; inhibition in vivo at 2 mg/kg (Canis familiaris [8]): 55%
